The source made the active and inactive calls. No cut-off for these calls is given here.
What was measured:
Protein lin-28 homolog A = biological target: T1, Protein lin-28 homolog A (Mus musculus, UniProt Q8K3Y3); assay: (§1) Binding affinity to mouse N-terminal Halo-fused/biotin-labelled Lin28A expressed in Escherichia coli BL21(DE3) assessed as inhibition of protein interaction with pre-Let-7d microRNA measured after 1 hr by cat-ELCCA
T1 sequence (Q8K3Y3 whole entry): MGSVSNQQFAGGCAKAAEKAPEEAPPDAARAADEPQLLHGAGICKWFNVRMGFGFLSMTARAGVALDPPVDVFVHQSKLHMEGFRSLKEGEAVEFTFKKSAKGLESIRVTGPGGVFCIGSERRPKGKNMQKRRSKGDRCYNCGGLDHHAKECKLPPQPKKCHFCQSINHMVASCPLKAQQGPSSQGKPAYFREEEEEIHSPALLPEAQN
How it was run: (§2)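 Biotinylated HaloTag-mLin28A (10 μL of 200 nM in storage buffer) immobilized on streptavidin plates overnight at 4 °C. TCO-pre-let-7d (200 nM in binding buffer) added with compound, 5% DMSO final, 1 h at 25 °C. Then mTet-HRP (750 nM) click for 1 h at 25 °C, washes, chemiluminescent read. CRCs were eight points, 3.3–120 μM.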

[1] = biological target: T2, Protein lin-28 homolog A (Mus musculus) (UniProt Q8K3Y3); assay: as §1; how it was run: as §2
T2 sequence (whole entry): T1 sequence (Q8K3Y3 whole entry)

[2] = Binding affinity to synthetic biotinylated pre-let-7d microRNA at 6.25 to 100 uM by surface plasmon resonance analysis
How it was run: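 SPR with biotinylated pre-let-7d immobilized at 2,300 RU on BioCap chip. Analytes at 100, 50, 25, 12.5, 6.25 μM, injected 30 μL at 30 μL/min; regeneration between cycles.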

[3] = biological target: T2, Protein lin-28 homolog A (Mus musculus); assay: Binding affinity to mouse N-terminal Halo-fused/biotin-labelled Lin28A expressed in Escherichia coli BL21(DE3) assessed as inhibition of protein interaction with pre-Let-7d microRNA by electrophoretic mobility shift assay
[4] = biological target: T2, Protein lin-28 homolog A (Mus musculus); assay: Binding affinity to mouse N-terminal Halo-fused/biotin-labelled Lin28A expressed in Escherichia coli BL21(DE3) assessed as inhibition of protein interaction with microRNA at 20 to 50 uM by electrophoretic mobility shift assay
[5] = biological target: T2, Protein lin-28 homolog A (Mus musculus); assay: Binding affinity to mouse N-terminal Halo-fused/biotin-labelled Lin28A expressed in Escherichia coli BL21(DE3) at 18.7 to 75 uM by surface plasmon resonance analysis
How it was run: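 SPR on BioCap chip with biotinylated HaloTag-Lin28A immobilized at 2,300 RU. Running buffer: 50 mM Tris pH 7.6, 150 mM NaCl, 1 mM β-ME, 5% glycerol, 0.05% Tween-20, 1 mM ZnCl₂, 5% DMSO. Analytes at 75, 37.5, 18.7 μM, injected 50 μL at 50 μL/min; regeneration between cycles.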

[6] = biological target: Eukaryotic translation initiation factor 4E/Eukaryotic translation initiation factor 4E-binding protein 1 (Homo sapiens) (UniProt P06730+Q13541); assay: Inhibition of eIF4E-4E-BP1 (unknown origin) interaction at 100 uM by cat-ELCCA; type: protein assay
Sequence of Eukaryotic translation initiation factor 4E/Eukaryotic translation initiation factor 4E-binding protein 1 (Homo sapiens) (P06730 2-217 limits assumed): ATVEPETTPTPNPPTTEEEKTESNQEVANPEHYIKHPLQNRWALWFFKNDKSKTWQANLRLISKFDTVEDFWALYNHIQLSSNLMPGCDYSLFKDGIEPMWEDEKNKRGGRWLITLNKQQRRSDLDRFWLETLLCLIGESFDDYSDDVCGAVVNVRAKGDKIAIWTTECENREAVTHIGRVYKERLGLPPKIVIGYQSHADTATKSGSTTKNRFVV
Sequence of Eukaryotic translation initiation factor 4E/Eukaryotic translation initiation factor 4E-binding protein 1 (Homo sapiens) (Q13541 2-118 partner limits assumed): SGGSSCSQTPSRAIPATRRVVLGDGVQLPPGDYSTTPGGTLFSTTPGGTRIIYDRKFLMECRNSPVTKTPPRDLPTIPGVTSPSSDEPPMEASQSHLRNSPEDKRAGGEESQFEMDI
How it was run: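 Counter-screen: eIF4E–4E-BP1 interaction read by cat-ELCCA with compound at 100 μM; assay setup cited to earlier work.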

[7] = biological target: T3, Protein lin-28 homolog B (Homo sapiens) (UniProt Q6ZN17); assay: Binding affinity to human N-terminal Halo-fused/biotin-labelled Lin28B expressed in Escherichia coli BL21(DE3) assessed as inhibition of protein interaction with pre-Let-7d microRNA measured after 1 hr by cat-ELCCA
T3 sequence (whole entry): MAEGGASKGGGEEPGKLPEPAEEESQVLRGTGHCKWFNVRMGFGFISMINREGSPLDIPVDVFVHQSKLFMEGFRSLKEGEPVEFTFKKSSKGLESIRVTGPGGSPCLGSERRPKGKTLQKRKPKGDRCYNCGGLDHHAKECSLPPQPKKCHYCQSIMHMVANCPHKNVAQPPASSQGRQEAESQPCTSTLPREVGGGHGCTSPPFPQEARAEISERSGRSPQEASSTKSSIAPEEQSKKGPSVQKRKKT
How it was run: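 Human Lin28B, cloned from A549 cDNA as a HaloTag fusion, expressed in E. coli (IPTG 500 μM, overnight 37 °C), Ni-NTA purified, biotinylated with Biotin-PEG7-HaloTag ligand (10 equiv, overnight 4 °C), immobilized on streptavidin plates. TCO-labelled pre-let-7d plus compound in Tris binding buffer with ZnCl₂ and β-mercaptoethanol, 5% DMSO final, 25 °C 1 h. Bound RNA detected by mTet-HRP click chemistry and chemiluminescence. IC50 from curves.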

[8] = biological target: T2, Protein lin-28 homolog A (Mus musculus); assay: Binding affinity to mouse N-terminal Halo-fused/biotin-labelled Lin28A expressed in Escherichia coli BL21(DE3) assessed as inhibition of protein interaction with pre-Let-7a microRNA at 20 to 50 uM by electrophoretic mobility shift assay
[9] = biological target: Endoribonuclease Dicer (Homo sapiens) (UniProt Q9UPY3); assay: Binding affinity to dicer (unknown origin) assessed as inhibition of dicer-meditated pre-let-7d microRNA maturation at 100 uM by electrophoretic mobility shift assay
Sequence of Endoribonuclease Dicer (Homo sapiens) (Q9UPY3 whole entry): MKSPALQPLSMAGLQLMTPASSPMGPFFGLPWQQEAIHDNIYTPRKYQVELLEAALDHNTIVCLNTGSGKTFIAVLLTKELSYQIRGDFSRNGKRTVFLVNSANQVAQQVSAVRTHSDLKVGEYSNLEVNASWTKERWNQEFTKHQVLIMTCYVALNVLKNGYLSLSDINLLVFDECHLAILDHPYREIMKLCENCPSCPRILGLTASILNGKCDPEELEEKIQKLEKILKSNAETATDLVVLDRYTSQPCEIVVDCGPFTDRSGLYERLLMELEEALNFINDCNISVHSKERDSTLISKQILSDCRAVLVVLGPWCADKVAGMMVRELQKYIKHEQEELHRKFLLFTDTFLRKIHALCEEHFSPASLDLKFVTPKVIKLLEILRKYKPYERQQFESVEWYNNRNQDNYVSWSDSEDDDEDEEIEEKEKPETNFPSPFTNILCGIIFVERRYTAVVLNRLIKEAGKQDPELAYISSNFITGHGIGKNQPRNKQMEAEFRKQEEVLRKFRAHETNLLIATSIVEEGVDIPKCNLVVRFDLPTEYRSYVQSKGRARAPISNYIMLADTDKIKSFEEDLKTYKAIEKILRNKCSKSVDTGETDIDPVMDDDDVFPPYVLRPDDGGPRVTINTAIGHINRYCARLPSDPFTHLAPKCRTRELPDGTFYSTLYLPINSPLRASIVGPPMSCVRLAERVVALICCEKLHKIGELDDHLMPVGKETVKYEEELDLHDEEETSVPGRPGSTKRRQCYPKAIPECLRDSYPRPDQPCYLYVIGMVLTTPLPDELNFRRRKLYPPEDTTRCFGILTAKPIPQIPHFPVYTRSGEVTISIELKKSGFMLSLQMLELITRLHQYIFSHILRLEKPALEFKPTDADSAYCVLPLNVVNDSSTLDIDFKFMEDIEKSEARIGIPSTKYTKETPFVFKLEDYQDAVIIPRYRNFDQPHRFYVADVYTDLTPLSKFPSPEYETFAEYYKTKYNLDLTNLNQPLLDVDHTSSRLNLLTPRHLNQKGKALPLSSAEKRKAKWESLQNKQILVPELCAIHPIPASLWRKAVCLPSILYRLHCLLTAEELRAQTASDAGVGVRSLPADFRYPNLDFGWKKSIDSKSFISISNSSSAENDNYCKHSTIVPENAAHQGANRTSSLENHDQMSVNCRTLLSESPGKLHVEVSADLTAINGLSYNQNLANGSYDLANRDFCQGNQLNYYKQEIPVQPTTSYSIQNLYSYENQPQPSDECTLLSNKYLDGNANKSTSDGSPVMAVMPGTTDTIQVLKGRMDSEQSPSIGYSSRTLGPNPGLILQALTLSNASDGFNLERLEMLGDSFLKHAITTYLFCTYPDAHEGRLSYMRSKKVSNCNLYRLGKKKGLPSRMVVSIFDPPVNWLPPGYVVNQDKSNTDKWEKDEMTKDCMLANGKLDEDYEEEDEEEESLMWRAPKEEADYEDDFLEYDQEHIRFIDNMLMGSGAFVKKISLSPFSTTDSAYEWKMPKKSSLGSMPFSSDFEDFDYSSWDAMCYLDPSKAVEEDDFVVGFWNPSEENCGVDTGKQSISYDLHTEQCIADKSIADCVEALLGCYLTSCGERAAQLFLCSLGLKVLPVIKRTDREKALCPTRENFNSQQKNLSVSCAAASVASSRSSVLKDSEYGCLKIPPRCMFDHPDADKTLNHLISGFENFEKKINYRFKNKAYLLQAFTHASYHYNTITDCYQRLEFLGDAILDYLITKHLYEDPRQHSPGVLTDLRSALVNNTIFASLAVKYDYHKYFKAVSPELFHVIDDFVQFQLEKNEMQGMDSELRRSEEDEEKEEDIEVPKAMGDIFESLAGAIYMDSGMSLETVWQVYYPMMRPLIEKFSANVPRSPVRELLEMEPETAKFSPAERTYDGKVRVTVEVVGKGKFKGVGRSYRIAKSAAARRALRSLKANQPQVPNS
How it was run: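 Dicer-mediated pre-let-7d maturation tested with compound at 100 μM; samples run with and without Dicer; procedure cited to earlier work.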

Compound | IC50 (Protein lin-28 homolog A) [µM] | further results
O=S(=O)(Nc1ccccc1NS(=O)(=O)c1ccc(F)cc1)c1ccc(F)cc1 | 28.3 | 
O=S(=O)(Nc1ccccc1NS(=O)(=O)c1cccc(Cl)c1)c1cccc(Cl)c1 | 5.7 | 
Cc1ccc(S(=O)(=O)Nc2ccc(C)cc2NS(=O)(=O)c2ccc(F)cc2)cc1 | 11.7 | 
O=S(=O)(Nc1ccccc1NS(=O)(=O)c1ccc(Br)cc1)c1ccc(Br)cc1 | 17.5 | 
Cc1ccc(NS(=O)(=O)c2ccc(F)cc2)c(NS(=O)(=O)c2ccc(F)cc2)c1 | 16.2 | 
COc1ccc(S(=O)(=O)Nc2ccccc2NS(=O)(=O)c2ccc(OC)cc2)cc1 | 16.7 | 
O=S(=O)(Nc1ccccc1NS(=O)(=O)c1ccc(Cl)cc1)c1ccc(Cl)cc1 | 27.5 | 
Nc1ccccc1NS(=O)(=O)c1ccccc1 |  | inhibition [1]: inactive
O=S(=O)(Nc1ccccc1NS(=O)(=O)c1cccc(Br)c1)c1ccc(F)cc1 | 16.2 | 
Cc1ccc(S(=O)(=O)Nc2ccc(C)cc2NS(=O)(=O)c2ccc(C)cc2)cc1 | 14.1 | 
O=S(=O)(Nc1ccccc1NS(=O)(=O)c1ccc(Cl)cc1)c1ccc(F)cc1 | 27.3 | 
Cc1ccc(NS(=O)(=O)c2cccc(Cl)c2)c(NS(=O)(=O)c2cccc(Cl)c2)c1 | 4.3 | 
COc1ccc(S(=O)(=O)Nc2ccccc2NS(=O)(=O)c2ccc(F)cc2)cc1 | 17.2 | 
Cc1ccc(S(=O)(=O)Nc2ccc(F)cc2NS(=O)(=O)c2ccc(C)c(Cl)c2)cc1Cl | 3.7 | 
Cc1ccc(S(=O)(=O)Nc2ccc(F)cc2NS(=O)(=O)c2ccc(C)cc2)cc1 | 8.3 | Activity [2]: inactive; inhibition [3]: Active; inhibition [4]: Active; Activity [5]: Active; inhibition [6]: inactive; inhibition [7]: Active; inhibition [8]: Active; inhibition [9]: inactive
O=S(=O)(Nc1ccccc1NS(=O)(=O)c1ccccc1)c1ccccc1 | 32.2 | 
O=S(=O)(Nc1ccccc1NS(=O)(=O)c1cccc(Cl)c1)c1ccc(F)cc1 | 10.8 | 
CC(=O)Nc1ccc(S(=O)(=O)Nc2ccccc2NS(=O)(=O)c2ccc(NC(C)=O)cc2)cc1 | 62.5 | 
Cc1ccc(NS(=O)(=O)c2ccccc2)c(NS(=O)(=O)c2ccccc2)c1 | 28.8 | 
O=S(=O)(Nc1ccccc1NS(=O)(=O)c1ccc(F)cc1)c1ccccc1 | 13.9 | 
Cc1ccc(S(=O)(=O)Nc2ccc(C)cc2NS(=O)(=O)c2cccc(C(F)(F)F)c2)cc1 | 10.4 | inhibition [3]: Active; inhibition [4]: Active; inhibition [7]: Active; inhibition [8]: Active; inhibition [9]: inactive
Cc1ccc(NS(=O)(=O)c2ccc(Cl)cc2)c(NS(=O)(=O)c2ccc(Cl)cc2)c1 | 28.4 | 
O=C(Nc1ccccc1NC(=O)c1ccccc1)c1ccccc1 |  | inhibition [1]: inactive
Cc1ccc(S(=O)(=O)Nc2ccccc2NS(=O)(=O)c2ccc(C)c(Cl)c2)cc1Cl | 2.3 | 
O=S(=O)(Nc1cccc(NS(=O)(=O)c2ccccc2)c1)c1ccccc1 |  | inhibition [1]: inactive
O=S(=O)(c1ccccc1)N1CCN(S(=O)(=O)c2ccccc2)c2ccccc21 |  | inhibition [1]: inactive
